Consider three molecules from ChEMBL document CHEMBL1275269, “Cyclization of some carbothioamide derivatives containing antipyrine and triazole moieties and investigation of their antimicrobial activities” (2010).

Structures are written as SMILES. Activity calls are given as the source filed them. The calls are words filed in the database; no cut-off is given here.

One assay has as its system Escherichia coli. Nature of the assay: Antibacterial activity against Escherichia coli ATCC 25922 after 18 hrs by agar-well diffusion method. Further: test concentration or dose not given here. Type of assay: functional. The essentials: (§1)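 Microorganisms flood-inoculated onto the surface of Mueller-Hinton agar or Sabouraud dextrose agar, then dried. 5 mm diameter wells cut into the agar with a sterile cork-borer.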
A general note: In agar diffusion tests the substance spreads into inoculated agar from a disc or well.

A further assay concerns Klebsiella aerogenes. Nature of the assay: Antibacterial activity against Enterobacter aerogenes ATCC 13048 after 18 hrs by agar-well diffusion method. On IZ: test concentration or dose not given here. Format: functional. In outline: as §1
Assay [1] concerns Yersinia pseudotuberculosis. Nature of the assay: Antibacterial activity against Yersinia pseudotuberculosis ATCC 911 after 18 hrs by agar-well diffusion method. Type of assay: functional. The essentials: (§2)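 Organisms flood-inoculated onto the agar surface and dried. Five-millimetre wells were cut with a sterile cork-borer, and test substance was delivered into each well.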
In a further assay the test system is Pseudomonas aeruginosa. Nature of the assay: Antibacterial activity against Pseudomonas aeruginosa ATCC 43288 after 18 hrs by agar-well diffusion method. Further: test concentration or dose not given here. Format: functional. The essentials: as §1
The next assay relates to Staphylococcus aureus. The experiment in a line: Antibacterial activity against Staphylococcus aureus ATCC 25923 after 18 hrs by agar-well diffusion method. Further: test concentration or dose not given here. Format: functional. In outline:
as §1

The next assay concerns Enterococcus faecalis. Nature of the assay: Antibacterial activity against Enterococcus faecalis ATCC 29212 after 18 hrs by agar-well diffusion method. Further: test concentration or dose not given here. Format: functional. The essentials:
as §1

The test system of another assay is Bacillus cereus. The experiment in a line: Antibacterial activity against Bacillus cereus 702 after 18 hrs by agar-well diffusion method. Further: test concentration or dose not given here. Format: functional. The essentials:
as §1

For assay [2], the system named is Mycolicibacterium smegmatis. Nature of the assay: Antibacterial activity against Mycobacterium smegmatis ATCC 607 after 18 hrs by agar-well diffusion method. Further: test concentration or dose not given here. Format: functional. The essentials:
as §1

The test system of another assay is Candida albicans. Nature of the assay: Antifungal activity against Candida albicans ATCC 60193 after 18 hrs by agar-well diffusion method. Type of assay: functional. In outline:
(§3)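 Yeast flood-inoculated onto Sabouraud dextrose agar and dried. Five-millimetre wells were cut with a sterile cork-borer, and test substance was delivered into each well.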

The subject of the next assay is Candida tropicalis. Nature of the assay: Antifungal activity against Candida tropicalis ATCC 13803 after 18 hrs by agar-well diffusion method. Type of assay: functional. The essentials: as §3
Another assay has as its system Saccharomyces cerevisiae. Nature of the assay: Antifungal activity against Saccharomyces cerevisiae RSKK 251 after 18 hrs by agar-well diffusion method. Format: functional. The essentials:
as §2

The subject of the next assay is Aspergillus niger. Nature of the assay: Antifungal activity against Aspergillus niger RSKK 4017 after 18 hrs by agar-well diffusion method. Format: functional, organism-based. The essentials: as §1

With `Cc1c(-n2c(Cc3ccc(Cl)cc3)nn(Cc3nnc(S)o3)c2=O)c(=O)n(-c2ccccc2)n1C`, the “inhibition zone (IZ)” value is recorded as 35 mm in the assay with Escherichia coli; 30 mm with Klebsiella aerogenes; 30 mm in assay [1]; 30 mm with Pseudomonas aeruginosa; 30 mm with Staphylococcus aureus; 28 mm in the assay with Enterococcus faecalis. Besides, the “inhibition zone (IZ)” value in the assay on Bacillus cereus amounted to 30 mm; in assay [2] it was 38 mm. The outcome in the assay on Candida albicans, in the assay on Candida tropicalis, in the assay with Saccharomyces cerevisiae and with Aspergillus niger was Active.
As for `Cc1c(-n2c(Cc3ccc(Cl)cc3)nn(CC(=O)NNC(=S)Nc3ccc(F)cc3)c2=O)c(=O)n(-c2ccccc2)n1C`, the “inhibition zone (IZ)” value in the assay on Escherichia coli is on record as 15 mm; with Klebsiella aerogenes, 8 mm; in [1], 10 mm; in the assay with Pseudomonas aeruginosa it was 10 mm; with Staphylococcus aureus it was 10 mm; in the assay with Enterococcus faecalis, 8 mm. Further, the “inhibition zone (IZ)” value with Bacillus cereus is on record as 10 mm; in assay [2], 15 mm. The outcome in the assay on Candida albicans, in the assay with Candida tropicalis, with Saccharomyces cerevisiae and with Aspergillus niger was Active.
Turning to `Cc1c(-n2c(Cc3ccc(Cl)cc3)nn(CC(=O)N/N=c3/scc(-c4ccc([N+](=O)[O-])cc4)n3-c3ccccc3)c2=O)c(=O)n(-c2ccccc2)n1C`, the “inhibition zone (IZ)” value in the assay with Escherichia coli is reported as 15 mm; in [1] it was 30 mm; with Pseudomonas aeruginosa it was 20 mm; in the assay with Staphylococcus aureus it was 30 mm; in the assay on Enterococcus faecalis it was 18 mm; with Bacillus cereus it was 20 mm. Moreover, in [2], the “inhibition zone (IZ)” value came to 25 mm. Moreover, the outcome in the assay with Klebsiella aerogenes, with Candida albicans, with Candida tropicalis, in the assay with Saccharomyces cerevisiae and in the assay with Aspergillus niger was Active.
